Reference: ChEMBL document CHEMBL4190388, “Discovery and Optimization of Indolyl-Containing 4-Hydroxy-2-Pyridone Type II DNA Topoisomerase Inhibitors Active against Multidrug Resistant Gram-negative Bacteria” (J Med Chem, 2018)
In brackets after ≈: the same amount, converted by molar mass.

Columns and labels:
[1] = Inhibition of Escherichia coli DNA topoisomerase 4 assessed as reduction in decatenation activity using kinetoplast concatenated DNA as substrate after 30 mins by picogreen dye based fluorescence assay
Acinetobacter baumannii [2] = experiment: Antibacterial activity against fluoroquinolone resistant Acinetobacter baumannii isolate MMX2240 by CLSI M100-S17 protocol based method; format: functional
Escherichia coli [3] = experiment: Antibacterial activity against quinolone resistant Escherichia coli by broth microdilution method; format: functional
In short: (§1)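 MICs were determined by CLSI broth methods, except that organisms were grown in brain–heart–infusion medium. The panel comprised wild-type and resistant E. coli and A. baumannii strains, including 12 strains whose details are given by reference.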

Acinetobacter baumannii [4] = experiment: Antibacterial activity against beta-lactam resistant Acinetobacter baumannii by broth microdilution method; format: functional; in short: as §1
Acinetobacter baumannii [5] = experiment: Antibacterial activity against quinolone resistant Acinetobacter baumannii by broth microdilution method; format: functional; in short: as §1
[6] = Inhibition of His tagged Escherichia coli ATCC 25922 DNA gyrase A expressed in Escherichia coli BL21 (DE3) pLysS cells assessed as reduction in enzyme-mediated supercoiling of relaxed plasmid DNA pNO1 after 30 mins in presence of biotinylated TFO1 by fluorescence assay
Escherichia coli [7] = experiment: Antibacterial activity against wild type Escherichia coli ATCC 25922 in presence of HSA by CLSI M100-S17 protocol based method; format: functional
Escherichia coli [8] = experiment: Antibacterial activity against wild type Escherichia coli ATCC 25922 by CLSI M100-S17 protocol based method; format: functional
Escherichia coli [9] = experiment: Antibacterial activity against fluoroquinolone resistant Escherichia coli SKM18 by CLSI M100-S17 protocol based method; format: functional
Escherichia coli [10] = experiment: Antibacterial activity against quinolone resistance Escherichia coli isolate ELZ4251 harboring gyrA/parC mutant by CLSI M100-S17 protocol based method; format: functional
Acinetobacter baumannii [11] = experiment: Antibacterial activity against multidrug resistant Acinetobacter baumannii by broth microdilution method; format: functional; in short: as §1
Escherichia coli [12] = experiment: Antibacterial activity against multidrug resistant Escherichia coli by broth microdilution method; format: functional; in short: as §1
Klebsiella pneumoniae = experiment: Antibacterial activity against wild type Klebsiella pneumoniae ATCC 35657 by CLSI M100-S17 protocol based method; format: functional
Acinetobacter baumannii [13] = experiment: Antibacterial activity against aminoglycoside resistant Acinetobacter baumannii by broth microdilution method; format: functional; in short: as §1
Acinetobacter baumannii [14] = experiment: Antibacterial activity against carbapenem resistant Acinetobacter baumannii by broth microdilution method; format: functional; in short: as §1
Escherichia coli [15] = experiment: Antibacterial activity against wild type Escherichia coli by broth microdilution method; format: functional; in short: as §1
Escherichia coli [16] = experiment: Antibacterial activity against beta-lactam resistant Escherichia coli by broth microdilution method; format: functional; in short: as §1
Acinetobacter baumannii [17] = experiment: Antibacterial activity against wild type Acinetobacter baumannii ATCC BAA-747 by CLSI M100-S17 protocol based method; format: functional
Acinetobacter baumannii [18] = experiment: Antibacterial activity against wild type Acinetobacter baumannii by broth microdilution method; format: functional; in short: as §1
Escherichia coli [19] = experiment: Antibacterial activity against aminoglycoside resistant Escherichia coli by broth microdilution method; format: functional; in short: as §1
Escherichia coli [20] = experiment: Selectivity ratio of MIC for wild type Escherichia coli ATCC 25922 in presence of HSA to MIC for wild type Escherichia coli ATCC 25922; format: functional
[21] = Escherichia coli, read-out: MIC
[22] = Acinetobacter baumannii, read-out: MIC

SMILES	MIC (Acinetobacter baumannii [2])	MIC50 (Escherichia coli [3]; Escherichia coli)	MIC90 (Escherichia coli [3]; Escherichia coli)	MIC50 (Acinetobacter baumannii [4]; Acinetobacter baumannii)	MIC90 (Acinetobacter baumannii [4]; Acinetobacter baumannii)	MIC50 (Acinetobacter baumannii [5]; Acinetobacter baumannii)	MIC90 (Acinetobacter baumannii [5]; Acinetobacter baumannii)	MIC (Escherichia coli [7])	MIC (Escherichia coli [8])	MIC (Escherichia coli [9])	MIC (Escherichia coli [10])	MIC50 (Acinetobacter baumannii [11]; Acinetobacter baumannii)	MIC90 (Acinetobacter baumannii [11]; Acinetobacter baumannii)	MIC50 (Escherichia coli [12]; Escherichia coli)	MIC90 (Escherichia coli [12]; Escherichia coli)	MIC (Klebsiella pneumoniae)	MIC50 (Acinetobacter baumannii [13]; Acinetobacter baumannii)	MIC90 (Acinetobacter baumannii [13]; Acinetobacter baumannii)	MIC50 (Acinetobacter baumannii [14]; Acinetobacter baumannii)	MIC (Acinetobacter baumannii [17])	other results
CCNCc1cc2cc(-c3[nH]c(=O)c(C(=O)O)c(O)c3CC)ccc2n1C	6.3 µg/mL (≈ 17.1 µM)	1 µg/mL (≈ 2.71 µM)	4 µg/mL (≈ 10.8 µM)	2 µg/mL (≈ 5.41 µM)	16 µg/mL (≈ 43.3 µM)	2 µg/mL (≈ 5.41 µM)	16 µg/mL (≈ 43.3 µM)	1.6 µg/mL	0.39 µg/mL (≈ 1.06 µM)	1.6 µg/mL (≈ 4.33 µM)	3.1 µg/mL (≈ 8.39 µM)	2 µg/mL (≈ 5.41 µM)	16 µg/mL (≈ 43.3 µM)	1 µg/mL (≈ 2.71 µM)	4 µg/mL (≈ 10.8 µM)	0.39 µg/mL (≈ 1.06 µM)	2 µg/mL (≈ 5.41 µM)	16 µg/mL (≈ 43.3 µM)	2 µg/mL (≈ 5.41 µM)	0.78 µg/mL (≈ 2.11 µM)	IC50 [1]: 3300 nM; MIC (Escherichia coli [3]; [21]): 0.25 to 4 µg/mL (≈ 0.677 to 10.8 µM); MIC (Acinetobacter baumannii [4]; [22]): 0.5 to 32 µg/mL (≈ 1.35 to 86.6 µM); MIC (Acinetobacter baumannii [5]; [22]): 0.5 to 32 µg/mL (≈ 1.35 to 86.6 µM); IC50 [6]: 300 nM; MIC (Acinetobacter baumannii [11]; [22]): 0.5 to 32 µg/mL (≈ 1.35 to 86.6 µM); MIC (Escherichia coli [12]; [21]): 0.25 to 4 µg/mL (≈ 0.677 to 10.8 µM); MIC (Acinetobacter baumannii [13]; [22]): 0.5 to 32 µg/mL (≈ 1.35 to 86.6 µM); MIC90 (Acinetobacter baumannii [14]; Acinetobacter baumannii): 16 µg/mL (≈ 43.3 µM); MIC (Acinetobacter baumannii [14]; [22]): 0.5 to 32 µg/mL (≈ 1.35 to 86.6 µM); MIC50 (Escherichia coli [15]): 1 µg/mL (≈ 2.71 µM); MIC90 (Escherichia coli [15]): 4 µg/mL (≈ 10.8 µM); MIC50 (Escherichia coli [16]; Escherichia coli): 1 µg/mL (≈ 2.71 µM); MIC90 (Escherichia coli [16]; Escherichia coli): 4 µg/mL (≈ 10.8 µM); MIC (Escherichia coli [16]; [21]): 0.25 to 4 µg/mL (≈ 0.677 to 10.8 µM); MIC50 (Acinetobacter baumannii [18]): 2 µg/mL (≈ 5.41 µM); MIC90 (Acinetobacter baumannii [18]): 16 µg/mL (≈ 43.3 µM); MIC50 (Escherichia coli [19]; Escherichia coli): 1 µg/mL (≈ 2.71 µM); MIC90 (Escherichia coli [19]; Escherichia coli): 4 µg/mL (≈ 10.8 µM); MIC (Escherichia coli [19]; [21]): 0.25 to 4 µg/mL (≈ 0.677 to 10.8 µM)
CCNCc1cc2cc3c(cc2n1C)SCCc1c-3[nH]c(=O)c(C(=O)O)c1O	3.9 µg/mL (≈ 9.76 µM)							15.6 µg/mL	1 µg/mL (≈ 2.5 µM)	0.5 µg/mL (≈ 1.25 µM)	1.6 µg/mL (≈ 4.01 µM)					1 µg/mL (≈ 2.5 µM)				3.9 µg/mL (≈ 9.76 µM)	Ratio (Escherichia coli [20]): 8 - 16
CC(C)NCc1cc2cc3c(cc2n1C)OCCc1c-3[nH]c(=O)c(C(=O)O)c1O	6.3 µg/mL (≈ 15.9 µM)							2 µg/mL	0.49 µg/mL (≈ 1.23 µM)	0.49 µg/mL (≈ 1.23 µM)	1 µg/mL (≈ 2.52 µM)					1.6 µg/mL (≈ 4.03 µM)				3.9 µg/mL (≈ 9.81 µM)	Ratio (Escherichia coli [20]): 2 - 4
C[C@H]1COc2c(N3CCN(C)CC3)c(F)cc3c(=O)c(C(=O)O)cn1c23.C[C@H]1COc2c(N3CCN(C)CC3)c(F)cc3c(=O)c(C(=O)O)cn1c23.O [LEVOFLOXACIN]		0.06 µg/mL	32 µg/mL	2 µg/mL	16 µg/mL	2 µg/mL	16 µg/mL					2 µg/mL	16 µg/mL	0.06 µg/mL	32 µg/mL		2 µg/mL	16 µg/mL	2 µg/mL		MIC (Escherichia coli [3]): 0.015 to 32 µg/mL; MIC (Acinetobacter baumannii [4]): 0.06 to 64 µg/mL; MIC (Acinetobacter baumannii [5]): 0.06 to 64 µg/mL; MIC (Acinetobacter baumannii [11]): 0.06 to 64 µg/mL; MIC (Escherichia coli [12]): 0.015 to 32 µg/mL; MIC (Acinetobacter baumannii [13]): 0.06 to 64 µg/mL; MIC (Acinetobacter baumannii [14]): 0.06 to 64 µg/mL; MIC90 (Acinetobacter baumannii [14]; Acinetobacter baumannii): 16 µg/mL; MIC50 (Escherichia coli [15]): 0.06 µg/mL; MIC90 (Escherichia coli [15]): 32 µg/mL; MIC (Escherichia coli [16]): 0.015 to 32 µg/mL; MIC50 (Escherichia coli [16]; Escherichia coli): 0.06 µg/mL; MIC90 (Escherichia coli [16]; Escherichia coli): 32 µg/mL; MIC50 (Acinetobacter baumannii [18]): 2 µg/mL; MIC90 (Acinetobacter baumannii [18]): 16 µg/mL; MIC (Escherichia coli [19]): 0.015 to 32 µg/mL; MIC50 (Escherichia coli [19]; Escherichia coli): 0.06 µg/mL; MIC90 (Escherichia coli [19]; Escherichia coli): 32 µg/mL
